Measured values taken from ChEMBL document CHEMBL1121426, “Structure-activity study of antiulcerous and antiinflammatory drugs by discriminant analysis” (J Med Chem, 1980).

How the values were obtained:
[1] = Partition coefficient (logP); type: physicochemical; settings: octanol/water
Rattus norvegicus [2] = assay: Tested for inhibition of edema growth in rat; type: functional; parameters: concentration or dose not given beside the values
Outline: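 Carrageenin paw edema in male Wistar rats (120-150 g, 10 per group). Dosing was oral, as 1% suspensions in 0.5% aqueous Na-CMC: phenylacetic acids at 100 mg/kg, aminouracils at 200 mg/kg. Paw volume was read by mercury displacement before and 3 h after injection. Percent inhibition of mean swelling was taken versus control; error <±10%.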

Rattus norvegicus [3] = assay: Antiulcer activity in rat at the dose of 20 mg/kg administered intraperitoneally.; type: functional; settings: ip, route intraperitoneal
Outline: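 Pyloric ligation was done under ether on Wistar-King rats (200-250 g, 10 per group) fasted 24 h. Drug was suspended at 10 mg/mL in 0.9% saline with a trace of Tween 80 and given ip at 20 mg/kg; controls received saline. Forestomach ulcers were scored macroscopically 18 h later as an ulcer index. Percent inhibition was taken versus the mean control index; error <±10%.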

CCOc1cccc(CC(=O)O)c1
logP [1]: 1.88 | Inhibition (Rattus norvegicus [2]): 17%

CCN(CC)c1c(C)n(C)c(=O)n(-c2ccccc2)c1=O
logP [1]: 2.11 | Inhibition (Rattus norvegicus [2]): 45%

Nc1nc(N)nc(-c2cccc(Cl)c2)n1
inhibition in vivo at 20 mg/kg (Rattus norvegicus [3]): 100% | logP [1]: 2.33

COc1cc(CC(=O)O)cc(C2CCCCC2)c1
logP [1]: 3.66 | Inhibition (Rattus norvegicus [2]): 35%

Cc1cccc(CC(=O)O)c1
logP [1]: 1.89 | Inhibition (Rattus norvegicus [2]): 0%

Nc1nc(N)nc(-c2ccccc2Cl)n1
inhibition in vivo at 20 mg/kg (Rattus norvegicus [3]): 36% | logP [1]: 1.19

COc1cc(CC(=O)O)cc(-c2ccc(F)cc2)c1
logP [1]: 3.5 | Inhibition (Rattus norvegicus [2]): 74%

Nc1nc(N)nc(-c2ccccc2[N+](=O)[O-])n1
inhibition in vivo at 20 mg/kg (Rattus norvegicus [3]): 11% | logP [1]: 0.49

CCn1c(=O)c(N(C)C)c(C)n(-c2ccccc2)c1=O
logP [1]: 2.29 | Inhibition (Rattus norvegicus [2]): 51%

Nc1nc(N)nc(-c2c(Cl)cccc2Cl)n1
inhibition in vivo at 20 mg/kg (Rattus norvegicus [3]): 54% | logP [1]: 1.38

Nc1nc(N)nc(-c2ccc(F)cc2)n1
inhibition in vivo at 20 mg/kg (Rattus norvegicus [3]): 84% | logP [1]: 1.61

COc1ccccc1-c1nc(N)nc(N)n1
inhibition in vivo at 20 mg/kg (Rattus norvegicus [3]): 1% | logP [1]: 0.58

O=C(O)Cc1cccc(Cl)c1
logP [1]: 1.59 | Inhibition (Rattus norvegicus [2]): 0%

CCc1ccccc1-c1nc(N)nc(N)n1
inhibition in vivo at 20 mg/kg (Rattus norvegicus [3]): 20% | logP [1]: 1.65

CCCCOc1cc(C)cc(CC(=O)O)c1
logP [1]: 3.38 | Inhibition (Rattus norvegicus [2]): 3%

Cc1c(N2CCCC2)c(=O)n(-c2ccccc2)c(=O)n1C
logP [1]: 2.26 | Inhibition (Rattus norvegicus [2]): 32%

Nc1nc(N)nc(-c2ccc(Cl)cc2Cl)n1
inhibition in vivo at 20 mg/kg (Rattus norvegicus [3]): 100% | logP [1]: 2.07

CCOc1ccccc1-c1nc(N)nc(N)n1
inhibition in vivo at 20 mg/kg (Rattus norvegicus [3]): -5% | logP [1]: 1.03

Cc1c(N(C)C)c(=O)n(C)c(=O)n1-c1ccccc1
logP [1]: 1.19 | Inhibition (Rattus norvegicus [2]): 65%

Cc1c(N(C)C)c(=O)n(-c2ccccc2)c(=O)n1C
logP [1]: 1.3 | Inhibition (Rattus norvegicus [2]): 44%

Cc1c(N(C)C)c(=O)n(CCO)c(=O)n1-c1ccccc1
logP [1]: 1.12 | Inhibition (Rattus norvegicus [2]): 34%

Cc1c(N(C)C)c(=O)n(-c2ccccc2)c(=O)n1CCO
logP [1]: 0.85 | Inhibition (Rattus norvegicus [2]): 31%

COc1cc(CC(=O)O)cc(C(C)C)c1
logP [1]: 2.75 | Inhibition (Rattus norvegicus [2]): 10%

C=CCN(CC=C)c1c(C)n(-c2ccccc2)c(=O)n(C)c1=O
logP [1]: 2.59 | Inhibition (Rattus norvegicus [2]): 46%

Cc1c(N(C)C)c(=O)n(C)c(=O)n1-c1ccc(Cl)cc1
logP [1]: 2.32 | Inhibition (Rattus norvegicus [2]): 41%

COc1cc(CC(=O)O)cc(-c2ccccc2)c1
logP [1]: 3.3 | Inhibition (Rattus norvegicus [2]): 68%

CCN(CC)c1c(C)n(-c2ccccc2)c(=O)n(CC)c1=O
logP [1]: 2.78 | Inhibition (Rattus norvegicus [2]): 53%

Cc1c(NCC(C)C)c(=O)n(-c2ccccc2)c(=O)n1C
logP [1]: 1.48 | Inhibition (Rattus norvegicus [2]): 58%

Nc1nc(N)nc(-c2cccc(C(F)(F)F)c2)n1
inhibition in vivo at 20 mg/kg (Rattus norvegicus [3]): 81% | logP [1]: 2.67

Nc1nc(N)nc(-c2cccc(Br)c2)n1
inhibition in vivo at 20 mg/kg (Rattus norvegicus [3]): 96% | logP [1]: 2.44

Cc1c(N2CCOCC2)c(=O)n(-c2ccccc2)c(=O)n1C
logP [1]: 0.69 | Inhibition (Rattus norvegicus [2]): 35%

COc1ccc(-c2cc(CC(=O)O)cc(OC)c2)cc1
logP [1]: 3.28 | Inhibition (Rattus norvegicus [2]): 13%

Nc1nc(N)nc(-c2ccccc2Br)n1
inhibition in vivo at 20 mg/kg (Rattus norvegicus [3]): 26% | logP [1]: 1.26

COc1cccc(CC(=O)O)c1
logP [1]: 1.45 | Inhibition (Rattus norvegicus [2]): -3%

Nc1nc(N)nc(-c2ccc([N+](=O)[O-])cc2)n1
inhibition in vivo at 20 mg/kg (Rattus norvegicus [3]): 41% | logP [1]: 1.6

O=C(O)Cc1cccc(F)c1
logP [1]: 1.59 | Inhibition (Rattus norvegicus [2]): 0%

CCN(CC)c1c(C)n(CC)c(=O)n(-c2ccccc2)c1=O
logP [1]: 2.2 | Inhibition (Rattus norvegicus [2]): 57%

C=CCn1c(C)c(N(C)C)c(=O)n(-c2ccccc2)c1=O
logP [1]: 1.44 | Inhibition (Rattus norvegicus [2]): 54%

CCCNc1c(C)n(C)c(=O)n(-c2ccccc2)c1=O
logP [1]: 1.2 | Inhibition (Rattus norvegicus [2]): 64%

Cc1c(N2CCCCC2)c(=O)n(-c2ccccc2)c(=O)n1C
logP [1]: 2.76 | Inhibition (Rattus norvegicus [2]): 27%

Nc1nc(N)nc(-c2cccc(F)c2)n1
inhibition in vivo at 20 mg/kg (Rattus norvegicus [3]): 70% | logP [1]: 1.73

O=C(O)Cc1cccc([N+](=O)[O-])c1
logP [1]: 1.34 | Inhibition (Rattus norvegicus [2]): 0%

Nc1nc(N)nc(-c2ccc(Cl)cc2Br)n1
inhibition in vivo at 20 mg/kg (Rattus norvegicus [3]): 96% | logP [1]: 2.09

Cc1c(N2CCOCC2)c(=O)n(C)c(=O)n1C1CCCCC1
logP [1]: 2.39 | Inhibition (Rattus norvegicus [2]): 44%

Nc1nc(N)nc(-c2cc(Cl)ccc2Br)n1
inhibition in vivo at 20 mg/kg (Rattus norvegicus [3]): 81% | logP [1]: 1.85

Nc1nc(N)nc(-c2cc(F)ccc2Cl)n1
inhibition in vivo at 20 mg/kg (Rattus norvegicus [3]): 78% | logP [1]: 1.38

O=C(O)Cc1cc(O)cc(-c2ccccc2)c1
logP [1]: 2.75 | Inhibition (Rattus norvegicus [2]): 14%

Nc1nc(N)nc(-c2cccc(SC(F)(F)F)c2)n1
inhibition in vivo at 20 mg/kg (Rattus norvegicus [3]): 87% | logP [1]: 3.2

COc1cc(CC(=O)O)cc(-c2ccc(Cl)cc2Cl)c1
logP [1]: 4.08 | Inhibition (Rattus norvegicus [2]): 60%

Nc1nc(N)nc(-c2ccc(Cl)cc2)n1
inhibition in vivo at 20 mg/kg (Rattus norvegicus [3]): 69%

Cc1c(N(C)C)c(=O)[nH]c(=O)n1-c1ccccc1
logP [1]: 1.4 | Inhibition (Rattus norvegicus [2]): 35%

CC(C)Cc1ccc(CC(=O)O)cc1 [IBUFENAC]
logP [1]: 3.38 | Inhibition (Rattus norvegicus [2]): 32%

O=C(O)Cc1cc(O)cc(-c2ccc(Cl)cc2)c1
logP [1]: 3.42 | Inhibition (Rattus norvegicus [2]): 14%

Nc1nc(N)nc(-c2ccccc2)n1 [BENZOGUANAMINE]
inhibition in vivo at 20 mg/kg (Rattus norvegicus [3]): 70% | logP [1]: 1.36

CCN(CC)c1c(C)n(-c2ccccc2)c(=O)n(C)c1=O
logP [1]: 2.19 | Inhibition (Rattus norvegicus [2]): 46%

Nc1nc(N)nc(-c2cc(Br)ccc2Br)n1
inhibition in vivo at 20 mg/kg (Rattus norvegicus [3]): 43% | logP [1]: 2.09

Cc1ccccc1-c1nc(N)nc(N)n1
inhibition in vivo at 20 mg/kg (Rattus norvegicus [3]): 28% | logP [1]: 1.26

CCCNc1c(C)n(-c2ccccc2)c(=O)n(C)c1=O
logP [1]: 1.7 | Inhibition (Rattus norvegicus [2]): 45%

CSc1cccc(-c2nc(N)nc(N)n2)c1
inhibition in vivo at 20 mg/kg (Rattus norvegicus [3]): 49% | logP [1]: 2.16

Nc1nc(N)nc(-c2cc(Br)ccc2Cl)n1
inhibition in vivo at 20 mg/kg (Rattus norvegicus [3]): 86% | logP [1]: 2.04

Nc1nc(N)nc(-c2ccccc2I)n1
inhibition in vivo at 20 mg/kg (Rattus norvegicus [3]): -7% | logP [1]: 1.41

Nc1nc(N)nc(-c2cc(C(F)(F)F)ccc2Cl)n1
inhibition in vivo at 20 mg/kg (Rattus norvegicus [3]): 51% | logP [1]: 2.27

Cc1ccc(-c2nc(N)nc(N)n2)cc1
inhibition in vivo at 20 mg/kg (Rattus norvegicus [3]): 54% | logP [1]: 1.92

Nc1nc(N)nc(-c2cc(Cl)ccc2Cl)n1 [IRSOGLADINE]
inhibition in vivo at 20 mg/kg (Rattus norvegicus [3]): 100% | logP [1]: 1.97

Nc1nc(N)nc(-c2cccc([N+](=O)[O-])c2)n1
inhibition in vivo at 20 mg/kg (Rattus norvegicus [3]): 85% | logP [1]: 1.57

Cc1cc(CC(=O)O)cc(OCC(C)C)c1
logP [1]: 3.33 | Inhibition (Rattus norvegicus [2]): 13%

COc1cc(CC(=O)O)cc(-c2ccc(C)cc2)c1
logP [1]: 3.72 | Inhibition (Rattus norvegicus [2]): 23%

COc1cc(C)cc(CC(=O)O)c1
logP [1]: 1.94 | Inhibition (Rattus norvegicus [2]): 6%

CCCCNc1c(C)n(C)c(=O)n(-c2ccccc2)c1=O
logP [1]: 1.69 | Inhibition (Rattus norvegicus [2]): 48%

Cc1c(N(C)C)c(=O)n(C)c(=O)n1C
logP [1]: 0.99 | Inhibition (Rattus norvegicus [2]): 37%

COc1cc(CC(=O)O)cc(-c2ccc(Cl)cc2)c1
logP [1]: 3.71 | Inhibition (Rattus norvegicus [2]): 66%

COc1ccc(-n2c(C)c(N(C)C)c(=O)n(C)c2=O)cc1
logP [1]: 1.96 | Inhibition (Rattus norvegicus [2]): 41%

COc1cc(CC(=O)O)cc(-c2ccccc2Cl)c1
logP [1]: 3.66 | Inhibition (Rattus norvegicus [2]): 75%

O=C(O)Cc1cccc(Br)c1
logP [1]: 2.36 | Inhibition (Rattus norvegicus [2]): 0%

C=CCn1c(=O)c(N(C)C)c(C)n(-c2ccccc2)c1=O
logP [1]: 1.98 | Inhibition (Rattus norvegicus [2]): 75%
